According to ChEMBL document CHEMBL1921722, “In vitro and in vivo evaluation of select kahalalide F analogs with antitumor and antifungal activities” (Bioorg Med Chem, 2011):
Active and inactive are the calls of the source.

How the values were obtained:
UACC-62 = assay: Cytotoxicity against human UACC62 cells by sulforhodamine B assay; assay type: functional; details: for TGI: read-out: pTGI (converted)
Outline: (§1)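 NCI Developmental Therapeutics Program 60-cell-line human tumor panel screen, run at NCI. A single-concentration pre-screen was followed by a five-concentration dose-response in 10-fold steps. GI50 is the concentration that reduces growth of treated cells to half that of untreated control cells. TGI is the concentration that completely halts growth.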

SK-MEL-2 = assay: Cytotoxicity against human SK-MEL-2 cells assessed as cell growth at 8 nM by sulforhodamine B assay relative to control; assay type: functional; details: read-out: Activity
NCI-H522 = assay: Cytotoxicity against human NCI-H522 cells assessed as cell growth at 8 nM by sulforhodamine B assay relative to control; assay type: functional; details: read-out: Activity
NCI-H322M = assay: Cytotoxicity against human NCI-H322M cells assessed as cell growth at 8 nM by sulforhodamine B assay relative to control; assay type: functional; details: read-out: Activity
Mus musculus = assay: Acute toxicity in athymic nude mouse assessed as mortality at 200 mg/kg, […] after 19 days; assay type: organism-based; set-up: dose 200 mg/kg, route intraperitoneal; details: in vivo, ip, 456 h
MDA-MB-231 = assay: Antitumor activity against human MDA-MB-231 cells xenografted in mouse assessed as tumor cell killing at 4.7 mg/kg, ip qd for 4 days by MTT assay; assay type: functional, organism-based; set-up: dose 4.7 mg/kg
Outline: (§2)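 Hollow-fiber assay in mice. Tumor lines were grown in RPMI-1640 with 10% FBS and 2 mM glutamine. Cells at 2 × 10^6 cells/ml were loaded into 1 mm PVDF fibers (500,000 Da cutoff), heat-sealed at 2 cm and held 24–48 h at 37 °C, 5% CO2 before implantation. Compound was given IP. Fibers were collected the day after the fourth treatment for MTT (OD 540 nm, group means). A ≥50% cut in percent net growth versus vehicle counted as positive.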

Hs-578T [1] = assay: Cytotoxicity against human Hs578T cells assessed as cell growth at 8 nM by sulforhodamine B assay relative to control; assay type: functional; details: read-out: Activity
MDA-MB-435 = assay: Cytotoxicity against human MDA-MB-435 cells assessed as cell growth at 8 nM by sulforhodamine B assay relative to control; assay type: functional; details: read-out: Activity
HCT-116 [2] = assay: Cytotoxicity against human HCT116 cells assessed as cell growth at 80 nM by sulforhodamine B assay relative to control; assay type: functional; details: read-out: Activity
HCT-15 [3] = assay: Cytotoxicity against human HCT15 cells assessed as cell growth at 80 nM by sulforhodamine B assay relative to control; assay type: functional; details: read-out: Activity
SW-620 [4] = assay: Cytotoxicity against human SW620 cells assessed as cell growth at 80 nM by sulforhodamine B assay relative to control; assay type: functional; details: read-out: Activity
LOX IMVI [5] = assay: Cytotoxicity against human LOXIMVI cells assessed as cell growth at 80 nM by sulforhodamine B assay relative to control; assay type: functional; details: read-out: Activity
RXF 393 = assay: Cytotoxicity against human RXF393 cells assessed as cell growth at 80 nM by sulforhodamine B assay relative to control; assay type: functional; details: read-out: Activity
HOP-92 = assay: Cytotoxicity against human HOP92 cells assessed as cell growth at 800 nM by sulforhodamine B assay relative to control; assay type: functional; details: read-out: Activity
HCC 2998 = assay: Cytotoxicity against human HCC2998 cells assessed as cell growth at 800 nM by sulforhodamine B assay relative to control; assay type: functional; details: read-out: Activity
OVCAR-5 = assay: Cytotoxicity against human OVCAR5 cells assessed as cell growth at 800 nM by sulforhodamine B assay relative to control; assay type: functional; details: read-out: Activity
SK-OV-3 [6] = assay: Cytotoxicity against human SKOV3 cells assessed as cell growth at 800 nM by sulforhodamine B assay relative to control; assay type: functional; details: read-out: Activity
ACHN = assay: Cytotoxicity against human ACHN cells assessed as cell growth at 800 nM by sulforhodamine B assay relative to control; assay type: functional; details: read-out: Activity
Outline: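 Run at NCI in the DTP 60-cell-line human tumor panel by standard procedure. Compounds were first screened at a single concentration, then tested at five tenfold-spaced concentrations. GI50 is the concentration reducing treated-cell growth to half that of untreated controls; TGI is the concentration completely halting growth.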

UO-31 [7] = assay: Cytotoxicity against human UO31 cells assessed as cell growth at 800 nM by sulforhodamine B assay relative to control; assay type: functional; details: read-out: Activity
HCT-15 [8] = assay: Cytotoxicity against human HCT15 cells assessed as cell growth at 8 uM by sulforhodamine B assay relative to control; assay type: functional; details: read-out: Activity
SK-MEL-28 [9] = assay: Cytotoxicity against human SK-MEL-28 cells assessed as cell growth at 8 uM by sulforhodamine B assay relative to control; assay type: functional; details: read-out: Activity
SN12C = assay: Cytotoxicity against human SN12C cells assessed as cell growth at 8 uM by sulforhodamine B assay relative to control; assay type: functional; details: read-out: Activity
UO-31 [10] = assay: Cytotoxicity against human UO31 cells assessed as cell growth at 8 uM by sulforhodamine B assay relative to control; assay type: functional; details: read-out: Activity
Hs-578T [11] = assay: Cytotoxicity against human Hs578T cells assessed as cell growth at 8 uM by sulforhodamine B assay relative to control; assay type: functional; details: read-out: Activity
HCT-116 [12] = assay: Cytotoxicity against human HCT116 cells assessed as cell growth at 80 uM by sulforhodamine B assay relative to control; assay type: functional; details: read-out: Activity
SW-620 [13] = assay: Cytotoxicity against human SW620 cells assessed as cell growth at 80 uM by sulforhodamine B assay relative to control; assay type: functional; details: read-out: Activity
SK-MEL-28 [14] = assay: Cytotoxicity against human SK-MEL-28 cells assessed as cell growth at 80 uM by sulforhodamine B assay relative to control; assay type: functional; details: read-out: Activity
SK-MEL-5 = assay: Cytotoxicity against human SK-MEL-5 cells assessed as cell growth at 80 uM by sulforhodamine B assay relative to control; assay type: functional; details: read-out: Activity
SK-OV-3 [15] = assay: Cytotoxicity against human SKOV3 cells assessed as cell growth at 80 uM by sulforhodamine B assay relative to control; assay type: functional; details: read-out: Activity
MCF7 = assay: Cytotoxicity against human MCF7 cells assessed as cell growth at 80 uM by sulforhodamine B assay relative to control; assay type: functional; details: read-out: Activity
LOX IMVI [16] = assay: Antitumor activity against human LOXIMVI cells xenografted in mouse assessed as tumor cell killing at 4.7 mg/kg, ip qd for 4 days by MTT assay; assay type: functional, organism-based; set-up: dose 4.7 mg/kg; outline: as §2
OVCAR-3 = assay: Antitumor activity against human OVCAR3 cells xenografted in mouse assessed as tumor cell killing at 4.7 mg/kg, ip qd for 4 days by MTT assay; assay type: functional, organism-based; set-up: dose 4.7 mg/kg; outline: as §2
[17] = test system: Mycobacterium intracellulare; assay: Antimicrobial activity against Mycobacterium intracellular ATCC 23068 after 5 days by MABA assay; assay type: functional, organism-based; details: ATCC 23068, 120 h
Outline: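 M. intracellulare was tested by a modified Franzblau method. Samples were serially diluted in 20% DMSO/saline, run in duplicate, and inocula were adjusted by OD630. […] IC50 is 50% growth inhibition; MIC is the lowest concentration with no detectable growth.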

SF-539 = assay: Cytotoxicity against human SF539 cells by sulforhodamine B assay; assay type: functional; details: for TGI: read-out: pTGI (converted); outline: as §1
SNB-75 = assay: Cytotoxicity against human SNB75 cells by sulforhodamine B assay; assay type: functional; outline: as §1

C/C=C1\NC(=O)[C@H](Cc2ccccc2)NC(=O)[C@@H](C(C)C)NC(=O)[C@@H]([C@@H](C)CC)NC(=O)[C@H](NC(=O)[C@H](NC(=O)[C@H](CCCNCc2ccc(N3CCOCC3)cc2)NC(=O)[C@H]2CCCN2C(=O)[C@H](NC(=O)[C@@H](NC(=O)[C@@H](NC(=O)[C@H](NC(=O)CCCC(C)C)C(C)C)[C@@H](C)O)C(C)C)C(C)C)[C@@H](C)CC)[C@@H](C)OC(=O)[C@H](C(C)C)NC1=O
GI50 (UACC-62): 1350 nM | LC50 (UACC-62): 4270 nM | TGI (UACC-62): 2400 nM | growth at 0.008 µM (SK-MEL-2): 105% | growth at 0.008 µM (NCI-H522): 99% | growth at 0.008 µM (NCI-H322M): 109% | Activity (Mus musculus): Toxic | Activity (MDA-MB-231): inactive | growth at 0.008 µM (Hs-578T [1]): 109% | growth at 0.008 µM (MDA-MB-435): 103% | growth at 0.08 µM (HCT-116 [2]): 100% | growth at 0.08 µM (HCT-15 [3]): 107% | growth at 0.08 µM (SW-620 [4]): 99% | growth at 0.08 µM (LOX IMVI [5]): 100% | growth at 0.08 µM (RXF 393): 99% | growth at 0.8 µM (HOP-92): 79% | growth at 0.8 µM (HCC 2998): 6% | growth at 0.8 µM (OVCAR-5): 64% | growth at 0.8 µM (SK-OV-3 [6]): -35% | growth at 0.8 µM (ACHN): 90% | growth at 0.8 µM (UO-31 [7]): 96% | growth at 8 µM (HCT-15 [8]): -82% | growth at 8 µM (SK-MEL-28 [9]): -85% | growth at 8 µM (SN12C): -47% | growth at 8 µM (UO-31 [10]): -76% | growth at 8 µM (Hs-578T [11]): -46% | growth at 80 µM (HCT-116 [12]): -58% | growth at 80 µM (SW-620 [13]): -13% | growth at 80 µM (SK-MEL-28 [14]): -13% | growth at 80 µM (SK-MEL-5): -56% | growth at 80 µM (SK-OV-3 [15]): -23% | growth at 80 µM (MCF7): 6% | Activity (LOX IMVI [16]): inactive | Activity (OVCAR-3): inactive | IC50 [17]: > 20000 nM | MBC [17]: > 20 µM | MIC [17]: > 20 µM | GI50 (SF-539): 1290 nM | LC50 (SF-539): 4570 nM | TGI (SF-539): 2450 nM | GI50 (SNB-75; read-out: GI50): 808 nM | TGI (SNB-75; read-out: TGI): 1900 nM | GI50 (SNB-75; read-out: pGI50 (converted)): 813 nM | TGI (SNB-75; read-out: pTGI (converted)): 1910 nM

C/C=C1\NC(=O)[C@H](Cc2ccccc2)NC(=O)[C@@H](C(C)C)NC(=O)[C@@H]([C@@H](C)CC)NC(=O)[C@H](NC(=O)[C@H](NC(=O)[C@H](CCCNCc2ccc(F)c(C)c2)NC(=O)[C@H]2CCCN2C(=O)[C@H](NC(=O)[C@@H](NC(=O)[C@@H](NC(=O)[C@H](NC(=O)CCCC(C)C)C(C)C)[C@@H](C)O)C(C)C)C(C)C)[C@@H](C)CC)[C@@H](C)OC(=O)[C@H](C(C)C)NC1=O
GI50 (UACC-62): 1260 nM | LC50 (UACC-62): 4170 nM | TGI (UACC-62): 2290 nM | growth at 0.008 µM (SK-MEL-2): 98% | growth at 0.008 µM (NCI-H522): 104% | growth at 0.008 µM (NCI-H322M): 105% | Activity (Mus musculus): Non-toxic | Activity (MDA-MB-231): inactive | growth at 0.008 µM (Hs-578T [1]): 102% | growth at 0.008 µM (MDA-MB-435): 109% | growth at 0.08 µM (HCT-116 [2]): 96% | growth at 0.08 µM (HCT-15 [3]): 103% | growth at 0.08 µM (SW-620 [4]): 97% | growth at 0.08 µM (LOX IMVI [5]): 94% | growth at 0.08 µM (RXF 393): 106% | growth at 0.8 µM (HOP-92): 92% | growth at 0.8 µM (HCC 2998): -47% | growth at 0.8 µM (OVCAR-5): 55% | growth at 0.8 µM (SK-OV-3 [6]): -46% | growth at 0.8 µM (ACHN): 81% | growth at 0.8 µM (UO-31 [7]): 92% | growth at 8 µM (HCT-15 [8]): -92% | growth at 8 µM (SK-MEL-28 [9]): -83% | growth at 8 µM (SN12C): -81% | growth at 8 µM (UO-31 [10]): -78% | growth at 8 µM (Hs-578T [11]): -48% | growth at 80 µM (HCT-116 [12]): -94% | growth at 80 µM (SW-620 [13]): -80% | growth at 80 µM (SK-MEL-28 [14]): 1% | growth at 80 µM (SK-MEL-5): -100% | growth at 80 µM (SK-OV-3 [15]): -75% | growth at 80 µM (MCF7): 3% | Activity (LOX IMVI [16]): inactive | Activity (OVCAR-3): inactive | IC50 [17]: > 20000 nM | MBC [17]: > 20 µM | MIC [17]: > 20 µM | GI50 (SF-539): 1290 nM | LC50 (SF-539): 4370 nM | TGI (SF-539): 2400 nM | GI50 (SNB-75; read-out: GI50): 370 nM | TGI (SNB-75; read-out: TGI): 1250 nM | GI50 (SNB-75; read-out: pGI50 (converted)): 372 nM | TGI (SNB-75; read-out: pTGI (converted)): 1260 nM
